Broadly, the IC50 is the concentration that gives 50% inhibition.

The source of these data is ChEMBL document CHEMBL3124940, “Design, synthesis and biological evaluation of D-ring opened galantamine analogs as multifunctional anti-Alzheimer agents” (Eur J Med Chem, 2014).

Test [1] deals with Amyloid-beta precursor protein (Homo sapiens) (UniProt P05067). The experiment in a line: Inhibition of amyloid beta (1 to 42) aggregation (unknown origin) at 5 uM after 1 hr by thioflavin T fluorescence assay. The gist of the method:
(§1)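 Aβ42 stock (200 µM in DMSO) centrifuged 12,000 rpm for 10 min; supernatant used. Compound (2 µL of 0.2–4.0 mM DMSO stock) and 2 µL Aβ42 stock added to 76 µL PBS pH 7.4, incubated 1 h at room temperature. 80 µL of 5 µM ThT in 50 mM glycine-NaOH pH 8.5 then added; fluorescence read at excitation 430 nm, emission 488 nm.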

Test [2] shares this target. The experiment in a line: Inhibition of amyloid beta (1 to 42) aggregation (unknown origin) after 1 hr by thioflavin T fluorescence assay. The gist of the method:
as §1

Test [3] is described as follows: Selectivity ratio of IC50 for electric eel AChE to IC50 for equine serum BChE. A digest of the protocol: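 AChE is electric eel Type VI-S with acetylthiocholine; BChE is equine serum with butyrylthiocholine. At least five concentrations, each in triplicate. Ratio = IC50(AChE)/IC50(BChE).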
In test [4] the target is Acetylcholinesterase (Electrophorus electricus, UniProt O42275). As to the kind of experiment: Inhibition of electric eel AChE using acetylthiocholine iodide as substrate preincubated for 5 mins followed by substrate addition measured after 5 mins by Ellman's method.
Acetylcholinesterase, sequence (O42275 whole entry): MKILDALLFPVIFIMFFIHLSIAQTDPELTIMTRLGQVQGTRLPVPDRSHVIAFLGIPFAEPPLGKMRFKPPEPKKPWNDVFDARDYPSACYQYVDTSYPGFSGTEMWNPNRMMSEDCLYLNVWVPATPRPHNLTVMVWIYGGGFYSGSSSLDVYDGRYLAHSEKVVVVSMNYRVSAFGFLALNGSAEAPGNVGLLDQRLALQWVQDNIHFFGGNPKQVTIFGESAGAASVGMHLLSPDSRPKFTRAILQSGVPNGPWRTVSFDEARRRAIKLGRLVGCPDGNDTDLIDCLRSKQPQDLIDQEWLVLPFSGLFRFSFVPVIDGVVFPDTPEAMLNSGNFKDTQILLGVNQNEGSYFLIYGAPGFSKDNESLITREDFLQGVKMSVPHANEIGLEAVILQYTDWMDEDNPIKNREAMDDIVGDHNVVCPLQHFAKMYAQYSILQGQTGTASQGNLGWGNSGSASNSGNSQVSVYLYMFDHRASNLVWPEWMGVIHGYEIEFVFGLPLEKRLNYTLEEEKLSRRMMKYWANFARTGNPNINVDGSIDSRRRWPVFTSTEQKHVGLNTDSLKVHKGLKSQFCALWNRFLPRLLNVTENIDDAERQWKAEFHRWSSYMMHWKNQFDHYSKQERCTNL
Test [5] deals with Cholinesterase (Equus caballus, UniProt P81908). As to the kind of experiment: Inhibition of equine serum BChE using butyrylthiocholine iodide as substrate preincubated for 5 mins followed by substrate addition measured after 5 mins by Ellman's method. The gist of the method: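 Ellman's method with equine serum BChE and butyrylthiocholine iodide; DTNB read-out at 412 nm, 25 °C. Phosphate buffer pH 8.0. At least five concentrations (normally 10^-4 to 10^-9 M), each in triplicate, to build the inhibition curve. Data are means of at least three determinations.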
Cholinesterase, sequence (P81908 whole entry): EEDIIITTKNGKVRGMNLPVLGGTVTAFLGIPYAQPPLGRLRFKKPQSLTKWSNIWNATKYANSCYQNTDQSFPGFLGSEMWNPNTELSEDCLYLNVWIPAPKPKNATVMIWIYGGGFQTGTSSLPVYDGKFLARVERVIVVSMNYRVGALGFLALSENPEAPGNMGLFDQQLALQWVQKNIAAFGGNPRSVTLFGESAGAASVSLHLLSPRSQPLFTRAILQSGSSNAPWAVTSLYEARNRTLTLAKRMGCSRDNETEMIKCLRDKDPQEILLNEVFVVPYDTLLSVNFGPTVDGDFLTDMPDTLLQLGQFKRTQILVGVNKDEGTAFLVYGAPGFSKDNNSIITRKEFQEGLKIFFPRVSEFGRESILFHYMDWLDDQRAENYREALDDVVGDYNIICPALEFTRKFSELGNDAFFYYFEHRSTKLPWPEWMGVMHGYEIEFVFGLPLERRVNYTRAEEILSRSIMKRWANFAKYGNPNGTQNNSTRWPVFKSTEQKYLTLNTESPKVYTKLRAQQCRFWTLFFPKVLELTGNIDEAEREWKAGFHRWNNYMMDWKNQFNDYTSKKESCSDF

Activity calls are given as the source filed them. The calls are words filed in the database; no cut-off is given here. Some results are limits rather than exact numbers.

Amyloid-beta precursor protein (Homo sapiens), sequence (P05067 whole entry): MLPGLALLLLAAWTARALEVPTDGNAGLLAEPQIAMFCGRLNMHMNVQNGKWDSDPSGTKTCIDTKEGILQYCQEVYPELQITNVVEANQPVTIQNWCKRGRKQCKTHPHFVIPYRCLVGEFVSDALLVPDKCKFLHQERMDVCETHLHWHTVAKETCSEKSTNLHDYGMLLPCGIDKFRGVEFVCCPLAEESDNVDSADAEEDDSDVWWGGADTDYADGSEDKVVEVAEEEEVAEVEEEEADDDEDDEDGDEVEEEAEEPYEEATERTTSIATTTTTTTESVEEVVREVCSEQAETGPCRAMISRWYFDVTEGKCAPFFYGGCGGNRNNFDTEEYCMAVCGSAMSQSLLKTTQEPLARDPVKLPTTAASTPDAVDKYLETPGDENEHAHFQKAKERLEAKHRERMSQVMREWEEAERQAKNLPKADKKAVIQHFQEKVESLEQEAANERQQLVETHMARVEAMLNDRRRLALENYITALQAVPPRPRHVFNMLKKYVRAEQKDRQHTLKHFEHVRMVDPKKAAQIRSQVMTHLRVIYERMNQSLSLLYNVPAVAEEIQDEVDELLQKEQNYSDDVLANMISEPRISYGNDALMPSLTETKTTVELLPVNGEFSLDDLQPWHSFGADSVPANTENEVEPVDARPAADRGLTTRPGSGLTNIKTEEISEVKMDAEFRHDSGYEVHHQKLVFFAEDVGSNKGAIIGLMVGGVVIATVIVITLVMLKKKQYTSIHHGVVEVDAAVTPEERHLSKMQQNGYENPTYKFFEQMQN

With `COc1cc(/C=C/C(=O)CC(=O)/C=C/c2ccc(O)c(OC)c2)ccc1O`, the inhibition result in test [1] was “inactive”. The inhibition entry in test [2] is “Dose-dependent effect”.

With `CCNCc1cccc2oc3cc(OC)ccc3c12`, the Ratio IC50 in test [3] amounted to 0.85. Moreover, the half-maximal inhibitory concentration (IC50) in test [4] is 18.9 µM; in test [5] it was 22.2 µM.

On to `CCN(CC)Cc1cccc2oc3cc(OC)ccc3c12`, for which the Ratio IC50 in test [3] came to 1.43. Also, the IC50 in test [4] amounted to 39.1 µM; in test [5], 27.4 µM.

With `COc1ccc2c(c1)[nH]c1cccc(CNC(C)C)c12`, in test [3], the Ratio IC50 was 5.03. Also, the concentration for half-maximal inhibition (IC50) in test [4] was determined as 50.8 µM; in test [5], 10.1 µM.

Turning to `COc1ccc2c(c1)[nH]c1cccc(CNCc3ccccc3)c12`, the IC50 in test [4] was > 50 µM; in test [5], 29.9 µM.

Regarding `COc1ccc2c(c1)oc1cccc(CNCc3ccccc3)c12`, the 50% inhibitory concentration (IC50) in test [4] was > 50 µM; in test [5], 18.1 µM.
